For experiment [1], the system named is PC-3. Nature of the experiment: Induction of autophagy in human PC3 cells assessed as upregulation of LC3 expression after 24 hrs by Western blot analysis. The experiment is classed as functional, cell-based. The method in brief: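 PC3 cells in RPMI 1640 with 10% FBS, treated at 50−70% confluence for a time course up to 24 h; DMSO vehicle control. Lysed in RIPA buffer; 40 μg protein run on SDS-PAGE, transferred to nitrocellulose, primary antibody overnight at 4 °C, HRP secondary 45 min, ECL detection. GAPDH or β-actin loading control.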

The subject of experiment [2] is PC-3. Briefly: Induction of apoptosis in human PC3 cells assessed as late apoptotic cells at 0.5 uM after 24 hrs by Annexin V-FITC/propidium iodide based flow cytometric analysis (reference value: 1.1 %). It is filed as functional. The method in brief:
(§1)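 PC3 cells exposed to 0.5, 1 or 2 μM for 24 h, then stained with Annexin V-FITC and PI and analyzed by FACSCalibur flow cytometry. Populations assigned as necrotic (Annexin V−/PI+), late apoptotic (double positive), normal (Annexin V−/PI−) and early apoptotic (Annexin V+/PI−). DMSO vehicle control.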

For experiment [3], the system named is PC-3. Briefly: Induction of morphological changes in human PC3 cells assessed as formation of massive cytoplasmic vacuoles at 1 uM after 12 hrs by confocal microscopic analysis. It is filed as functional, cell-based.
Experiment [4] deals with PC-3. Nature of the experiment: Induction of cell cycle arrest in human PC3 cells assessed as accumulation in G2 phase at 1 uM after 24 hrs by […]propidium iodide based flow cytometric analysis (reference value: 16.3 to 25 %). It is filed as functional.
In experiment [5] the test system is PC-3. Nature of the experiment: Induction of apoptosis in human PC3 cells assessed as necrotic cells at 0.5 uM after 24 hrs by Annexin V-FITC/propidium iodide based flow cytometric analysis (reference value: 1.1 %). The experiment is classed as functional. In outline:
as §1

In experiment [6] the test system is PC-3M. Briefly: Induction of ER stress i in human PC3M-lluc-C6 cells xenografted in athymic Balb/c mouse assessed as increase in GRP78 protein levels at 15 mg/kg, ip administered every 2 days for 18 days by Western blot and immunohistochemical staining method. It is filed as functional, organism-based. The method in brief: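 Tumor tissue from PC3M-luc-C6 xenografts in BALB/c-nu mice dosed 15 mg/kg i.p. every 2 days. GRP78 measured by Western blot and by immunohistochemistry (anti-GRP78 1:500 overnight at 4 °C, HRP/DAB, hematoxylin counterstain).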

Experiment [7] concerns PC-3M. Briefly: Induction of paraptosis in human PC3M-lluc-C6 cells xenografted in athymic Balb/c mouse at 15 mg/kg, ip administered every 2 days for 18 days by H and E staining based method. The experiment is classed as functional, organism-based. The method in brief: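 Subcutaneous PC3M-luc-C6 xenografts (5 × 10^6 cells) were grown in 6-week male athymic BALB/c-nu mice. Groups of n = 5 received 15 mg/kg i.p. every 2 days from ~0.1 cm3 tumor volume, with a vehicle group. Excised tumor tissue was examined by H&E staining for vacuoles.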

The test system of experiment [8] is PC-3. Briefly: Cytotoxicity in human PC3 cells assessed as reduction in cell viability after 24 hrs in presence of AcT-D by MTT assay. The experiment is classed as functional, cell-based. The method in brief:
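PC3 cells pretreated with 10 μM actinomycin D or 5 μM cycloheximide, then treated with compound for 24 h. Viability by MTT at 570 nm. Vacuolation imaged by phase-contrast microscopy.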

A further experiment deals with MDA-MB-231. Briefly: Cytotoxicity against human MDA-MB-231 cells assessed as cell growth inhibition after 24 hrs by MTT assay. Particulars: MDA-MB-231, 24 h. The experiment is classed as functional, cell-based. In outline: (§2)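 Cells seeded 24 h in RPMI 1640 + 10% FBS. RWPE-1 was kept in K-SFM with bovine pituitary extract and EGF. Cells then exposed to compounds for 24 h at 37 °C, 5% CO2, with DMSO vehicle and docetaxel as positive control. MTT added for 4 h, absorbance read at 570 nm. Triplicate runs, IC50 reported as mean of three experiments.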

Experiment [9] relates to PC-3M. Briefly: Antitumor activity against human PC3M-lluc-C6 cells xenografted in athymic Balb/c mouse assessed as decrease in tumor burden by measuring photon intensity at 15 mg/kg, ip measured on day 18 by bioluminescence method (reference value: 2.332 x 10^10 photons/s/cm2). It is filed as functional.
Experiment [10] relates to PC-3. Nature of the experiment: Induction of autophagy in human PC3 cells assessed as vacuole formation at 1 uM after 24 hrs in presence of […] inhibitor E-64d by phase-contrast microscopic analysis. The experiment is classed as functional, cell-based. The method in brief: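 PC3 cells were pretreated with the autophagy inhibitor (3-MA or E64d), then exposed to 1 μM test agent for 24 h. Morphology was imaged by phase-contrast microscopy, and viability was read by MTT at 570 nm. Comparison was against agent-only cells.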

Experiment [11] relates to PC-3. Briefly: Induction of apoptosis in human PC3 cells assessed as PARP cleavage after 24 hrs by Western blot analysis. It is filed as functional, cell-based. The method in brief: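 PC3 cells in RPMI 1640 with 10% FBS, treated with compound for timed intervals. DMSO vehicle control. Lysis in RIPA buffer, 40 μg protein per lane on SDS-PAGE, transfer to nitrocellulose. Primary antibodies overnight at 4 °C, HRP-secondary 45 min, ECL detection. GAPDH or β-actin used as loading control.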

In experiment [12] the test system is PC-3. Briefly: Induction of apoptosis in human PC3 cells assessed as viable cells at 2 uM after 24 hrs by Annexin V-FITC/propidium iodide based flow cytometric analysis (reference value: 95.4 %). Particulars: PC-3, 24 h, read-out: Activity. The experiment is classed as functional. The method in brief:
as §1

For experiment [13], the system named is PC-3. Nature of the experiment: Induction of apoptosis in human PC3 cells assessed as necrotic cells at 2 uM after 24 hrs by Annexin V-FITC/propidium iodide based flow cytometric analysis (reference value: 1.1 %). It is filed as functional. In outline: as §1
In experiment [14] the test system is PC-3. Briefly: Induction of cell cycle arrest in human PC3 cells assessed as accumulation in G0/G1 phase at 0.5 uM after 24 hrs by […]propidium iodide based flow cytometric analysis (reference value: 43.5 to 62.5 %). It is filed as functional.
For experiment [15], the system named is PC-3M. Nature of the experiment: Antitumor activity against human PC3M-lluc-C6 cells xenografted in athymic Balb/c mouse assessed as tumor growth inhibition at 15 mg/kg, ip administered every 2 days for 18 days. The experiment is classed as functional. Particulars: read-out: TGI.
For experiment [16], the system named is PC-3. Briefly: Growth inhibition of human PC3 cells at IC30 in presence of MG139 assessed as combination index by MTT assay. The experiment is classed as functional. In outline:
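PC3 cells incubated with increasing concentrations of compound combined with a second agent (bortezomib or partner compound). Viability determined, combination index calculated: CI < 1 synergism, = 1 additive, > 1 antagonism.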

Experiment [17] relates to PC-3. Briefly: Induction of ER stress in human PC3 cells assessed as GRP78 upregulation incubated for 22 hrs after ER stress inhibitor 4-PBA exposure for 2 hrs by Western blot analysis. It is filed as functional, cell-based. The method in brief:
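PC3 cells pretreated 2 h with 4-PBA (100 μM), then compound added for a further 22 h. Viability measured by MTT. GRP78 assessed by Western blot, along with XBP1 mRNA splicing analysis. Morphology by phase contrast.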

The subject of experiment [18] is PC-3M. Briefly: Antitumor activity against human PC3M-lluc-C6 cells xenografted in athymic Balb/c mouse assessed as tumor weight at 15 mg/kg, ip administered every 2 days for 18 days (reference value: 0.71 +/- 0.06 g). It is filed as functional.
In experiment [19] the test system is PC-3. Nature of the experiment: Induction of apoptosis in human PC3 cells assessed as viable cells at 1 uM after 24 hrs by Annexin V-FITC/propidium iodide based flow cytometric analysis (reference value: 95.4 %). It is filed as functional. Particulars: PC-3, 24 h, read-out: Activity. In outline: as §1
Another experiment deals with DU-145. Briefly: Cytotoxicity against human DU145 cells assessed as cell growth inhibition after 24 hrs by MTT assay. Particulars: DU-145, 24 h. The experiment is classed as functional, cell-based. In outline: as §2

Active and inactive are the calls of the source. No cut-off for these calls is given here.

With `Cc1cc(C)cc(COc2cc3c(cc2OCc2cc(C)cc(C)c2)[C@@H]2C[C@H](O)C[C@@H](C)N2CC3)c1` (racemic), the outcome in the experiment with PC-3 [1], in the experiment on PC-3 [3], in the experiment with PC-3M [6], in the experiment with PC-3M [7], in the experiment on PC-3 [10] and in the experiment with PC-3 [11] was Active. Further, the Activity with PC-3 [2] is recorded as 1.2%; with PC-3 [4] it was 11.9 - 14.5%; with PC-3 [5], 1%; in the experiment on PC-3M [9], 1.766 ×10⁹ /s/cm2; with PC-3 [13] it was 3.1%; with PC-3 [14], 63.8 - 70.2%. For the same compound, the Activity in the experiment on PC-3M [18] is listed as 0.42 g. The outcome in the experiment on PC-3 [8] and in the experiment with PC-3 [17] was inactive. Further, the IC50 is 820 nM in the experiment with MDA-MB-231 and 1960 nM in the experiment with DU-145. In the experiment with PC-3 [12], the viability at 2 µM came to 40%. Further, the inhibition in vivo at 15 mg/kg with PC-3M [15] was 40.5%. Besides, the CI in the experiment on PC-3 [16] was 0.1 - 0.3. For the same compound, the viability at 1 µM in the experiment with PC-3 [19] is 90%.

The values are drawn from ChEMBL document CHEMBL4425094, “Novel Benzo[a]quinolizidine Analogs Induce Cancer Cell Death through Paraptosis and Apoptosis” (J Med Chem, 2016).
